SENP8 block-1: human SENP8 protease inhibitors, primary screen, biochemical, fluorescence, Nedd8 protein substrate, uHTS; recombinant SENP8; inhibition, % at 20 µM; 360,000 compounds, 0.64% hits; AID 602440, 2012; in the data active means inhibition mostly above about 40%, no sharp cut-off; inactive means mostly below about 27%
Target sequence (Q96LD8 whole entry, looked up): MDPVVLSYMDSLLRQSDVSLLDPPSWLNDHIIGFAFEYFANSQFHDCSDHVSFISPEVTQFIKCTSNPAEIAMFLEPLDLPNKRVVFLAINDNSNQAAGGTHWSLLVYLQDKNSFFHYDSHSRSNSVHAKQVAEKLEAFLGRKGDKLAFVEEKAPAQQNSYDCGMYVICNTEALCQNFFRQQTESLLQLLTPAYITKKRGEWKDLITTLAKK
Apaf1 inhib: inhibitors of human Apaf-1 apoptosome, primary screen, biochemical, DEVD-Rh110 fluorescence, uHTS; Apoptotic protease-activating factor 1 (Homo sapiens), O14727; reconstituted apoptosome caspase-3 activity; inhibition, % at 20 µM; 330,000 compounds, 0.71% hits; AID 489030, 2010; active means inhibition of at least 40% at 20 µM;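 further: plate controls were DMSO wells for no effect and DEVD-CHO caspase inhibitor wells for full effect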
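Material: reconstituted apoptosome with Apaf-1, cytochrome c, caspase-9, procaspase-3, dATP / Buffer or medium: pH 7.5 Hepes buffer with CHAPS, BSA, DTT / Also added: cytochrome c with DEVD-Rh110 / Schedule: compound with Apaf-1, dATP, procaspase-3 30 min, then 50 min reaction, room temperature / Technique: rhodamine 110 fluorescence at Ex 480/Em 540 nm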
SENP8 block-2: SENP8 protease inhibitors, primary screen, biochemical, luminescence; Sentrin-specific protease 8 (Homo sapiens), Q96LD8; AID 2540, 2010; 330,000 compounds, 1.2% hits; inhibition, % at 10 µM; purified SENP8, Z-RLRGG-aminoluciferin cleavage; in the data active means inhibition above about 50%
UBC13 polyUb: UBC13 polyubiquitin chain formation inhibitors, primary screen, biochemical, TR-FRET, uHTS. Ubiquitin-conjugating enzyme E2 N (Homo sapiens), P61088. inhibition, % at 20 µM. 330,000 compounds, 0.47% hits. AID 485273, 2010; in the data active means inhibition above about 45%, passing the limit was not always enough
Target sequence (P61088 whole entry, looked up): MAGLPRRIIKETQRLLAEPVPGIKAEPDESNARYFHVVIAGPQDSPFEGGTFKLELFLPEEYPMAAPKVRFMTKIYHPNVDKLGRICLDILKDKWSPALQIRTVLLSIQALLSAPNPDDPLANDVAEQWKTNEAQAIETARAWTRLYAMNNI
SENP6 block: SENP6 protease inhibitors, primary screen, biochemical, luminescence, uHTS; Recombinant SENP6 catalytic domain, aminoluciferin luminescence; inhibition, % at 10 µM; 330,000 compounds, 1.8% hits; AID 2599, 2010;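 active means inhibition above about 50% at the single tested dose, limit read from the data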;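 further: plate controls were DMSO wells with enzyme for no effect and DMSO wells lacking enzyme for full effect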
SENP7 inh: SENP7 protease inhibitors, primary screen, biochemical, luminescence, uHTS; Sentrin-specific protease 7 (Homo sapiens), Q9BQF6; recombinant SENP7, Z-RLRGG-aminoluciferin luminescence, 40 min; inhibition, % at 5 µM; 330,000 compounds, 1.5% hits;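 active means inhibition above about 50% at the single test dose, limit read from the data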;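 further: plate controls were DMSO with enzyme for no effect and no enzyme buffer wells for full effect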
Casp3 counter: CASP3 inhibitor validation, counterassay for project on UBE2N polyubiquitination blockers, biochemical, one dose; inhibition, % at 20 µM; shares compounds with UBC13 polyUb; Recombinant caspase-3, Caspase-Glo 3/7 luminescence, 60 min; 1,400 compounds, 4% hits; AID 488856, 2010;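 active means mean inhibition across replicates above about 26%, limit read from the data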;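 further: plate controls were DMSO with caspase-3 for no effect and DMSO wells lacking enzyme for full effect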
UBC13 conf: UBC13 polyubiquitination inhibitors, single-point retest, confirmation, biochemical, TR-FRET, single concentration | shares compounds with UBC13 polyUb | inhibition, % at 10 µM | 1,400 compounds, 68% hits; in the data active means inhibition above about 45%
Apaf-1 inh conf2: Apaf-1 inhibitors, single-dose retest, confirmation, biochemical, fluorescence, DEVD-Rh110, 20 µM | shares compounds with Apaf1 inhib | reconstituted apoptosome, caspase-3 DEVD-Rh110 fluorescence | inhibition, % at 20 µM | 1,800 compounds, 25% hits;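 active means mean inhibition of at least 40% at 20 µM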;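 further: plate controls were DMSO wells for no effect and DEVD-CHO caspase inhibitor control wells for full effect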
Rh110 quench: Rh110 fluorescence interference by putative Apaf-1 inhibitors, confirmation, artefact control for Apaf-1 inhibitor project, biochemical, 20 µM | shares compounds with Apaf1 inhib | quenched caspase reaction | activation (fluorescence interference), % at 20 µM | 1,800 tested, under 10 active | AID 504615, 2011;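 active means signal rise of 40% or more at 20 µM, treated as a fluorescence artifact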
Fluor interf inh: fluorescence interference of Apaf-1 inhibitor hits, dose response, artefact control for Apaf-1 inhibitor project; shares compounds with Apaf1 inhib; fluorescence interference counterscreen, Apaf-1 assay format; IC50, µM; 460 tested, under 10 active; AID 588538, 2011; call rule not given here
SENP8 inh conf: human SENP8 protease inhibitors, confirmation, biochemical, Nedd8 protein substrate, single concentration; shares compounds with SENP8 block-1; purified SENP8, Nedd8-AMC/pro-Nedd8 cleavage fluorescence, 30 min; inhibition, % at 25 µM; 1,400 compounds, 15% hits; in the data active means inhibition mostly above about 39%, no sharp cut-off; inactive means mostly below about 34%
* marks the source's active call; other numbers are inactive results; i = inactive; / = no result shown. Shown are actives, neighbours in structure and some others; about 3% of the full set was active somewhere.

SMILES	SENP8 block-1	Apaf1 inhib	SENP8 block-2	UBC13 polyUb	SENP6 block	SENP7 inh	Casp3 counter	UBC13 conf	Apaf-1 inh conf2	Rh110 quench	others
C=CC12CN(C)C3C4COC(CC41)C1(C(=O)Nc4ccccc41)C32 (stereo not given)	41*	/	/	/	/	/	/	/	/	/	SENP8 inh conf=3
CN1CCN(c2ccc(N)c(N3CCN(C)CC3)c2)CC1	51*	18	-8	49*	-32	15	1	78*	/	/	SENP8 inh conf=-7
COc1cc2c3c(c1OC)Oc1ccc(cc1)C[C@H]1c4c(cc(OC)c(OC)c4Oc4ccc(cc4)C[C@@H]3N(C)CC2)CCN1C	11	45*	-12	15	0	-4	/	/	15	-2
COc1ccc(O)c2c(=O)c3c(OC)cc4c(c3oc12)C1C=COC1O4 (stereo not given)	16	-3	4	/	-7	-2	-4	/	/	/
CCCCCCCCCCCCCCCC[N+](C)(C)C	1	85*	1	90*	6	0	8	84*	46*	15	Fluor interf inh=>100
NCCc1ccc(OCc2ccccc2)c(OCc2ccccc2)c1	18	46*	-19	60*	-15	-9	0	59*	2	1
COC(=O)C1=C(c2ccc(F)cc2OCc2ccccc2)C[C@@H]2CC[C@H]1N2C(=O)NC1CCN(Cc2ccccc2)CC1	17	53*	-1	51*	6	4	-3	38	9	-4
O=C1NC(=O)C(CCc2ccncc2)(Cc2ccc3c(c2)OCO3)C(=O)N1CCc1ccccc1 (stereo not given)	29*	26	1	0	2	12	/	/	/	/	SENP8 inh conf=13
CC(=O)OCC12CC(OC(=O)CC(C)C)C(C)=CC1OC1C(O)C(OC(C)=O)C2(C)C12CO2 (stereo not given)	5	/	/	/	/	/	/	/	/	/
CCOc1ccc(NC(=O)N2C[C@H]3C[C@@H](C2)c2cccc(=O)n2C3)cc1	42*	-9	-1	-1	0	-3	/	/	/	/	SENP8 inh conf=9
O=C(C(=O)N1CCOCC1)c1cn(CCCOc2ccccc2)c2ccccc12	12	7	-1	29	-1	3	/	/	/	/
Ic1ccccc1CN[C@@H]1C2CCN(CC2)[C@@H]1C(c1ccccc1)c1ccccc1	11	50*	-6	49*	3	5	-3	28	13	5
Cc1ccc2c(c1)NP(=S)(Oc1ccccc1)N2 (stereo not given)	1	/	/	/	/	/	/	/	/	/
COC(=O)C1=C(c2ccccc2OCc2ccccc2)C[C@@H]2CC[C@H]1N2C(=O)NC1CCN(Cc2ccccc2)CC1	20	39	-6	26	4	-2	/	/	/	/
CC1=NN(c2ccccc2)C(=O)C1/C=C1/C(=O)NC(=O)N(c2cc(C)cc(C)c2)C1=O (stereo not given)	28	-1	-6	-21	-18	0	/	/	/	/
CCCCn1c(NS(=O)(=O)c2ccccc2)c(C(=O)OCC)c2nc3ccccc3nc21	-354	/	/	/	/	/	/	/	/	/
